Data reported in ChEMBL document CHEMBL3861990, “Elaboration of a proprietary thymidylate kinase inhibitor motif towards anti-tuberculosis agents” (Bioorg Med Chem, 2016).

test: Inhibition of recombinant Mycobacterium tuberculosis TMPK expressed in Escherichia coli using dTMP as substrate in presence of ATP/pyruvate kinase/lactate dehydrogenase/nucleoside diphosphate kinase by coupled spectrophotometric assay
Method in brief: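 Coupled assay read at 334 nm. Medium: 50 mM Tris-HCl pH 7.4, 50 mM KCl, 2 mM MgCl2, 0.2 mM NADH, 1 mM phosphoenolpyruvate, and 2 units each of LDH, pyruvate kinase and NDP kinase. ATP fixed at 0.5 mM and dTMP at 0.05 mM. Analogues varied from 0.01 to 1 mM. Result reported as Ki.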

Structure (SMILES) | Ki [µM]
Cc1cn(C/C=C\CN2c3cccc4cccc(c34)S2(=O)=O)c(=O)[nH]c1=O | 0.27

test: Inhibition of recombinant Mycobacterium tuberculosis TMPK using dTMP as substrate measured after 1 min in presence of ATP/pyruvate kinase/lactate dehydrogenase/nucleoside diphosphate kinase by coupled spectrophotometric assay
Method in brief: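 Medium: 50 mM Tris-HCl pH 7.4, 50 mM KCl, 2 mM MgCl2, 0.2 mM NADH, 1 mM phosphoenolpyruvate, and 2 units each of LDH, pyruvate kinase and NDP kinase. ATP fixed at 0.5 mM and dTMP at 0.05 mM. Analogues varied from 0.01 to 1 mM. Result reported as Ki.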

Structure (SMILES) | Ki [µM]
Nc1nc(=O)n([C@H]2C[C@H](O)[C@@H](CO)O2)cc1Br | 5
Cc1cn([C@H]2CCN(Cc3cccc(Oc4ccccc4)c3)C2)c(=O)[nH]c1=O | 7.8
Cc1cn([C@@H]2CCCN(Cc3ccc(Oc4ccccc4)cc3)C2)c(=O)[nH]c1=O | 138
Cc1cn([C@@H]2CCN(Cc3cccc(Oc4ccccc4)c3)C2)c(=O)[nH]c1=O | 8.2
Cc1cn([C@H]2CCCN(Cc3ccc(Oc4ccccc4)cc3)C2)c(=O)[nH]c1=O | 21.5
Cc1cn(CC2CCN(Cc3cccc(Oc4ccccc4)c3)C2)c(=O)[nH]c1=O (racemic) | 111
Cc1cn(CC2CCN(Cc3ccc(Oc4ccccc4)cc3)C2)c(=O)[nH]c1=O (racemic) | 267
Cc1cn(C2CCCN(Cc3ccc(Oc4ccccc4)cc3)C2)c(=O)[nH]c1=O (racemic) | 22.3
Cc1cn(C2CCCN(C(=O)c3ccc(Oc4ccccc4)cc3)C2)c(=O)[nH]c1=O (racemic) | 14.4
Cc1cn(CC2CCCN(Cc3cccc(Oc4ccccc4)c3)C2)c(=O)[nH]c1=O (racemic) | 186
Cc1cn(C2CCCN(C(=O)c3cccc(Oc4ccccc4)c3)C2)c(=O)[nH]c1=O (racemic) | 2.1
